# Bioassay records as filed in PubChem.
# This is a sample that favours compounds with a hit; in the whole collection about 3.4% have one here.
# LANA-H2B inh = blocks KSHV LANA binding to histone H2A/H2B | actives 0.6% (n = 320,000) | AID 2629 | inhibition, % (concentration not given with the values) | Q9QR71 | cell-free LANA-H2A/H2B peptide, fluorescence polarization; in the data active = inhibition mostly above about 10%, no sharp cut-off; inactive = mostly below about 6.7%
# TRPML3 ag = human mucolipin-3 channel agonism; Q8TDD5; HEK293 TRPML3-YFP, Fluo-8 calcium fluorescence; 100% = the carbachol control signal; activation, % at 3 µM; actives 0.29% (n = 220,000); AID 1448;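 active = activation above its plate's cutoff, the mean activation of the plate's test wells plus 3 SD, cut at about 12% in these data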;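 also: 0% = DMSO only wells and 100% = carbachol wells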
# Target sequence (Q8TDD5 whole entry, looked up): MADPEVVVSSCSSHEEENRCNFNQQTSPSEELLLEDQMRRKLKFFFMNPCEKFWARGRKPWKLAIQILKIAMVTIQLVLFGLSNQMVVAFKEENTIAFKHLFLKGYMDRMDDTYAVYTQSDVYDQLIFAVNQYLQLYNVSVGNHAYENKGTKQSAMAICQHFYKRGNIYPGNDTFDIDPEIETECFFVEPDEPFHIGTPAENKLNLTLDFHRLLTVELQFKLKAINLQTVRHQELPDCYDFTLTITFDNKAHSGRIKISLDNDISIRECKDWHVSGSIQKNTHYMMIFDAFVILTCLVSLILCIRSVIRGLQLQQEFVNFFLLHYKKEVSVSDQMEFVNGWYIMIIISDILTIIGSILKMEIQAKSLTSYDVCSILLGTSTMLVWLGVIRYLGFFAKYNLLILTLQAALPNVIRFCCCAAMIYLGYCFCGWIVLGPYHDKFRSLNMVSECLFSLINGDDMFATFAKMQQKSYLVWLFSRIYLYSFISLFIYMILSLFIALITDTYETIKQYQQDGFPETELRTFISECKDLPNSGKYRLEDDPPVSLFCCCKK
#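 Material: TRPML3-YFP stable HEK293 cells | Dosing: One concentration, 3 µM nominal, 0.3% DMSO | Timing: 125 s total fluorescence read per well | Technique: Fluo-8 calcium dye fluorescence, ex 470-495, em 515-575 nm | Measure: Percent activation from peak-to-basal fluorescence ratio, scaled between DMSO and carbachol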
# GPR7 antagonist = antagonists of human GPR7 (neuropeptides B/W receptor 1) | GPR7-expressing cells, fluorescence antagonist assay | P48145 | actives 1.1% (n = 290,000) | inhibition, % at 4.4 µM; in the data active = inhibition above about 16%, passing the limit was not always enough;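 also: cells stimulated with the agonist NPW; 0% = agonist with vehicle and 100% = vehicle without agonist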
# TAAR1 agonist = human TAAR1 agonism. activation, % at 3 µM. CHO RD-HGA16 TAAR1, Fluo-8 calcium fluorescence; vehicle wells 0%, saturating PEA agonist 100%. Q96RJ0. AID 624467. actives 0.99% (n = 360,000);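 active = activation above the mean activation of all test compounds in the run plus 3 SD, cut at about 38% in these data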
#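 System: CHO-derived RD-HGA16 cells with stable Gα16 and human TAAR1. Times: 17-24 h plating, Fluo-8 75 min 37 °C, 30 min RT. Measured by: calcium-sensitive Fluo-8 signal, excitation 470-495, emission 515-575 nm. Read-out basis: % activation relative to PEA EC100 response. Control set: DMSO and PEA EC100. Repeats: no replicates (n 1).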
# TAAR1 antag = human TAAR1 antagonism; Q96RJ0; CHO RD-HGA16 TAAR1, Fluo-8 calcium fluorescence, antagonist; inhibition, % at 3 µM; actives 1.5% (n = 360,000); AID 624466;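 active = inhibition above a per-plate cutoff, the mean inhibition of test compounds on that plate plus 3 SD, cut at about 49% in these data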;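 also: 0% = DMSO plus EC80 beta-PEA response and 100% = DMSO alone without agonist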
#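 Material: CHO RD-HGA16 cells bearing hTAAR1; compound dosing: one-point dosing, 3 µM nominal final; schedule: dye loading 75 min at 37 °C, then 30 min room temperature; measured by: calcium fluorescence with Fluo-8; control set: vehicle and agonist controls; replication: n of 1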
# zfTRPN1 agonist = zebrafish TRPN1 (NompC) channel agonism. AID 1424. HEK293 zebrafish TRPN1-YFP, Fluo-8 calcium fluorescence; 100% = response to 87 µM carbachol. actives 0.18% (n = 220,000). activation, % at 3 µM;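 active = activation above its plate's cutoff, the mean activation of test wells on that plate plus 3 SD, cut at about 19% in these data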;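 also: 0% = DMSO alone and 100% = 87 µM carbachol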
#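 System: zebrafish TRPN1-YFP in HEK293 cells / Dosing: 3 µM single point / Timing: dye loading 1 h at 37 °C, then 30 min room temperature / Signal: Fluo-8 calcium fluorescence, excitation 470-495 nm, emission 515-575 nm / Read-out basis: percent activation from peak over basal fluorescence ratio, control-normalized / Control set: high carbachol 87 µM, low DMSO alone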
# nonsel antag count = nonselective antagonist in TAAR1 antagonist counter-screen. shares compounds with TAAR1 antag. counterscreen cell line, calcium fluorescence, antagonist mode. inhibition, % at 3 µM. actives 77% (n = 2,400). AID 651780; in the data active = inhibition above about 22%;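 also: CHO-Ga16 host cells stimulated with ATP at an EC80 level; 0% = agonist EC80 plus vehicle and 100% = vehicle without agonist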
# TAAR1 ant conf = confirmation of human TAAR1 antagonists; actives 40% (n = 2,400); AID 651785; inhibition, % at 3 µM; shares compounds with TAAR1 antag; TAAR1-expressing cells, fluorescence antagonist read-out; in the data active = inhibition above about 49%;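 also: CHO-Ga16 host cells challenged with agonist PEA near its EC80; 0% = agonist at EC80 plus vehicle and 100% = vehicle with no agonist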
# Ga16 nonsel ag = counter-screen for TAAR1 antagonists: nonselective Ga16 agonists; shares compounds with TAAR1 antag; Ga16-expressing cells, calcium fluorescence, agonist counterscreen; activation, % at 3 µM; actives 18% (n = 2,400); in the data active = activation above about 12%;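 also: 0% = vehicle wells and 100% = saturating stimulus response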
# TAAR1 ag count = TAAR1 agonism, antagonist counter-screen; shares compounds with TAAR1 antag; hTAAR1 cell line, fluorescence activation, agonist mode; activation, % at 3 µM; actives 2% (n = 2,400); AID 651955; in the data active = activation above about 37%;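 also: CHO cells stably expressing TAAR1 with calcium dye readout; 0% = DMSO vehicle and 100% = full agonist response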
# * marks the source's active call; other numbers are inactive results; · = no result given.
SMILES,LANA-H2B inh,TRPML3 ag,GPR7 antagonist,TAAR1 agonist,TAAR1 antag,zfTRPN1 agonist,nonsel antag count,TAAR1 ant conf,Ga16 nonsel ag,TAAR1 ag count
C=CCN(C(=O)C1CC(=O)N(C2CCCC2)C1)c1nc(-c2ccc(S(C)(=O)=O)cc2)cs1 (centres undefined),2.7,·,·,32.9,78.2*,·,37.9*,64.5*,18.2*,29.7
c1ccc(Cn2cc(CSc3ccccc3)nn2)cc1,3.2,·,·,1.4,-0.2,·,·,·,·,·
CCN(CC)C(=O)c1cccc(-c2csc(C(O)c3ccc(OC)cc3)n2)c1 (centres undefined),·,·,·,8.2,27.7,·,·,·,·,·
O=S(=O)(NC1CCCCC1)c1cccc2nsnc12,5.6,·,-0.3,2.1,-8.6,·,·,·,·,·
COc1ccc(NC(=O)CN(C)C(=O)c2cn(-c3ccccc3)nc2-c2cccs2)cc1,6.5,·,·,11.2,56.4*,·,23.9*,40.0,6.5,4.1
COC(=O)N1CCC2CC1c1c(Cl)cccc12 (centres undefined),·,·,·,8.3,-3.5,·,·,·,·,·
O=C(CN1C(=O)c2cccnc2Oc2ccc(Cl)cc21)NCCCc1ccccc1,-0.9,·,-18.7,7.6,83.7*,·,31.5*,55.8*,9.0,9.2
O=C(CC(c1ccccc1)c1ccccc1)Nc1ccc(O)cc1,-2.1,·,-18.1,1.7,-1.3,·,·,·,·,·
COc1cccc(N=c2oc3cc(O)ccc3cc2C(=O)NCC2CCCO2)c1 (centres undefined),2.7,0.8,10.5,13.5,57.5*,1.1,35.0*,55.4*,10.9,18.0
O=C1C=C(c2ccc(-c3ccccc3)cc2)C[C@@H](c2ccc(F)cc2)C1,-1.0,·,·,-0.1,3.9,·,·,·,·,·
O=C(O)c1ccc(-c2sc(Nc3ccccc3)n[n+]2-c2ccc(F)cc2)cc1,-1.6,·,1.5,·,·,·,·,·,·,·
CCOc1ccc(S(=O)(=O)Nc2cccc(C(=O)N3CCN(c4ccccc4O)CC3)c2)cc1,2.0,·,·,11.0,36.0,·,·,·,·,·
CC(=O)Nc1ccc(S(=O)(=O)N(C)CC(=O)Nc2ccccc2N2CCCC2)cc1,-3.3,·,·,17.0,55.2*,·,29.6*,38.9,9.7,8.8
Cc1cc(C)n(-c2ccc(C(=O)OCC(=O)NC(c3ccccc3)c3ccccc3)cc2)n1,-2.4,0.4,0.9,13.1,66.4*,-1.6,26.7*,51.7*,6.9,19.2
C[C@H](CO)N1C[C@H](C)[C@@H](CN(C)C(=O)NC2CCCCC2)OCc2cn(nn2)CCCC1=O,·,·,·,0.6,-5.5,·,·,·,·,·
CCN=C1SC(C(=O)Nc2cccc(Br)c2)CC(=O)N1CC (centres undefined),2.9,1.6,3.2,21.5,75.5*,2.9,37.3*,62.9*,10.9,10.2
O=C(COC(=O)c1cccnc1Cl)Nc1nc(-c2ccccc2)cs1,0.9,2.3,-1.3,16.5,67.9*,5.8,33.1*,46.9,11.5*,13.5
CCC(=O)NC(=S)Nc1ccccc1OC,0.9,-0.7,8.0,6.2,-7.5,-0.8,·,·,·,·
CN(CC(=O)Nc1ccc(F)cc1)C(=O)c1cc(-c2cccs2)nn1-c1ccccc1,·,·,·,6.3,69.1*,·,27.7*,44.8,6.1,7.6
Cc1nc(C)c(C(=O)OCC(=O)NCc2ccccc2)s1,1.0,·,·,18.0,10.3,·,·,·,·,·
COc1ccc(C(=O)Nc2cccc(NC(=O)c3cccs3)c2)cc1OC,-0.1,·,-13.4,16.2,62.1*,·,25.5*,29.4,7.1,2.7
CC(C)(C)OC(=O)C[C@@H]1C/C=C\C[C@@H](CC(=O)N[C@H](CO)Cc2ccccc2)C(=O)N2CCC[C@H]2COC1=O,-0.1,·,·,21.5,67.4*,·,29.8*,50.3*,11.7*,11.3
Fc1ccc2nc(-c3ccc(CN4CCC(c5nc6ccccc6[nH]5)CC4)cc3)c(-c3ccccc3)nc2c1,·,·,·,18.8,53.7*,·,47.1*,54.9*,21.3*,34.5
CC1(Cc2ccccc2Cl)C(=O)Nc2c(Cl)ccc(Cl)c21 (centres undefined),·,·,·,3.0,56.8*,·,0.0,31.9,15.3*,31.7
O=C(CSc1nnc2c(n1)[nH]c1ccccc12)Nc1cccc(S(=O)(=O)N2CCOCC2)c1,3.2,0.6,-6.8,12.3,70.4*,-0.7,42.6*,52.1*,9.4,10.4
SMILES,LANA-H2B inh,TRPML3 ag,GPR7 antagonist,TAAR1 agonist,TAAR1 antag,zfTRPN1 agonist,nonsel antag count,TAAR1 ant conf,Ga16 nonsel ag,TAAR1 ag count
NC(=O)C1CCN(C(=O)c2cc(-c3ccc(Cl)cc3)nc3ccccc23)CC1,-3.8,·,·,7.2,54.1*,·,22.6*,37.8,7.1,1.2
COc1cccc(C(=O)N[C@H](C(=O)N2CCC[C@H]2C(=O)NCc2ccccc2)C(C)C)c1,·,·,·,0.0,-13.4,·,·,·,·,·
Cc1cc(C)c(S(=O)(=O)N(C)CC(=O)NCc2cccnc2)c(C)c1,10.4,·,1.6,9.6,-9.1,·,·,·,·,·
COc1cc(CN2C[C@@H](CO)O[C@@H](n3cnc4c(N5CCN(C)CC5)ncnc43)C2)cc(OC)c1OC,·,·,·,1.3,0.3,·,·,·,·,·
CCOC(=O)c1c(-c2ccccc2)nnn1-c1nc(OCC)nc(N2CCCCC2)n1,0.7,0.7,-1.0,13.5,52.7*,0.0,22.9*,29.8,6.4,6.0
O=[N+]([O-])c1ccc(N/N=C/c2ccccc2O)cc1,-4.5,·,29.3,37.1,79.4*,·,27.5*,84.4*,9.2,51.5*
O=[N+]([O-])c1ccc(N2CCN(Cc3ccc(Br)o3)CC2)cc1,7.3,·,23.1,-1.3,12.3,·,·,·,·,·
O=C(Nc1ccc(-c2cn3ccsc3n2)cc1)c1ccc(F)c(S(=O)(=O)N2CCOCC2)c1,-0.8,2.5,4.7,22.8,91.1*,7.5,39.0*,74.9*,11.6*,7.2
O=C(O)c1cccc(CN2C(=O)SC(Nc3ccccc3)C2=O)c1 (centres undefined),-0.6,1.0,3.2,4.5,-3.8,1.2,·,·,·,·
COc1ccc(-c2ccc3c(n2)CCCN3S(=O)(=O)c2cccs2)cc1,·,·,·,12.6,80.5*,·,41.5*,63.6*,11.0,12.6
COC(=O)c1ccc2nc(-c3ccc(C)cc3)c(Cc3ccccc3)n2c1,·,·,·,1.5,-7.7,·,·,·,·,·
COc1ccc(N2C[C@@]3(O)CC[C@@H](O)[C@@H](OC)[C@@H]3[C@@](C)(O)[C@@H]2CC=C(C)C)cc1,·,·,·,0.9,-10.2,·,·,·,·,·
